We go through 1 compound from ChEMBL document CHEMBL3808328, “Caged xanthones: Potent inhibitors of global predominant MRSA USA300” (Bioorg Med Chem Lett, 2016).

In series [1] the test system is Staphylococcus aureus. Briefly: Antibacterial activity against methicillin-susceptible Staphylococcus aureus RF122 infected in A549 cells assessed as inhibition of bacterial invasion after 2 hrs.
The test system of series [2] is Staphylococcus aureus. Briefly: Effect on methicillin-susceptible Staphylococcus aureus RF122 growth at >= MIC after 2 hrs. The format is organism-based.
Series [3] concerns Staphylococcus aureus. Briefly: Antibacterial activity against methicillin-susceptible Staphylococcus aureus ATCC 25923 assessed as zone of inhibition at 30 ug after 18 hrs by disk diffusion method. The format is functional. As to conditions: ATCC 25923, 18 h, read-out: DIZ. In short, it runs like this: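 Disks 6 mm in diameter; a 6 mm zone means no growth inhibition. The diameters of complete-inhibition zones are averaged over at least three independent experiments and reported with standard errors.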
In general terms: In agar diffusion tests the substance spreads into inoculated agar from a disc or well.

Series [4] deals with Staphylococcus aureus. In words: Antibacterial activity against methicillin-resistant Staphylococcus aureus USA300 SF8300 assessed as zone of inhibition at 30 ug after 18 hrs by disk diffusion method. The format is functional. As to conditions: USA300 SF8300, 18 h, read-out: DIZ. In short, it runs like this: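 Disk diffusion on 6 mm paper disks, with methicillin-susceptible S. aureus ATCC 25923 as the control strain alongside MRSA USA300 SF8300. The read-out is the diameter of the complete inhibition zone, averaged over at least three independent experiments and reported with standard errors. A 6 mm zone means no growth inhibition.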

In series [5] the test system is Staphylococcus aureus. In words: Bactericidal activity against methicillin-susceptible Staphylococcus aureus ATCC 29213 after 18 to 20 hrs. The format is functional. Put shortly: (§1)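 Broth microdilution gives both MIC and MBC. Each compound is serially 2-fold diluted starting from its stock concentration.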
The subject of series [6] is HEK293. Briefly: Cytotoxicity against human HEK293 cells assessed as reduction in cell viability after 24 to 48 hrs by […] assay.
Series [7] deals with HEK293. In words: Cytotoxicity against human HEK293 cells assessed as change in cell morphology at 12.5 to 25 uM after 10 mins to 2 hrs by microscopic analysis. The format is cell-based. As to conditions: hek293, 25 µM.
In series [8] the test system is A549. Briefly: Cytotoxicity against human A549 cells assessed as change in cell morphology at 12.5 to 25 uM after 10 mins to 2 hrs by microscopic analysis. The format is cell-based. As to conditions: a549, 25 µM.
In series [9] the test system is Staphylococcus aureus. Briefly: Bactericidal activity against methicillin-resistant Staphylococcus aureus USA300 SF8300 after 18 to 20 hrs. The format is functional. In short, it runs like this: (§2)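 Broth microdilution to find MIC and MBC against MRSA USA300 SF8300. Each compound was serially 2-fold diluted starting from its stock concentration.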
Series [10] has as its system A549. Briefly: Cytotoxicity against human A549 cells assessed as reduction in cell viability after 24 to 48 hrs by Presto Blue assay. The format is cell-based.
The test system of series [11] is Staphylococcus aureus. Briefly: Antibacterial activity against methicillin-susceptible Staphylococcus aureus ATCC 29213 assessed as growth inhibition after 18 to 20 hrs by microdilution assay. Type of series: functional. In short, it runs like this:
as §1
(Broth dilution looks for growth in wells or tubes with falling amounts of substance.)

In series [12] the test system is Staphylococcus aureus. Briefly: Antibacterial activity against methicillin-resistant Staphylococcus aureus USA300 SF8300 assessed as growth inhibition after 18 to 20 hrs by microdilution assay. The format is functional. In short, it runs like this:
as §2

pIC50: −log10 of the molar value. Converted amounts (≈) assume the structure as drawn.

Consider `CC(C)=CCc1c2c(c(O)c3c1O[C@@]14C(=C[C@H]5CC1C(C)(C)O[C@]4(C/C=C(/C)C(=O)N[C@H](C(=O)O)C(C)C)C5=O)C3=O)C=CC(C)(C)O2`, for which the inhibition entry in series [1] is “Dose-dependent effect”. Further, the Activity result in [2], in series [7] and in [8] was “Non-toxic” in each case. Also, the zone of inhibition at 30 µg/disc in [3] amounted to 20 mm; in series [4] it was 22.2 mm. For the same compound, the results for the MBC in series [5] and in series [9] were 12.5 µM (≈ 8.25 µg/mL) and 25 µM (≈ 16.5 µg/mL), respectively. Moreover, the pIC50 in [6] is 4.66; in [10], 4.53. In addition, the MIC worked out at 12.5 µM (≈ 8.25 µg/mL) in series [11] and 25 µM (≈ 16.5 µg/mL) in series [12].

For orientation: MBC means the smallest concentration meeting the test's criterion for killing. Low readings indicate greater bactericidal potency, high ones weaker bactericidal potency. By pIC50 is commonly meant −log10 of the IC50, conventionally taken in molar units. Usually MIC stands for the least concentration at which growth counts as inhibited.
